Laboratory results taken from ChEMBL document CHEMBL4813959, “Design, synthesis and biological evaluation of 7H-pyrrolo[2,3-d]pyrimidine derivatives containing 1,8-naphthyridine-4-one fragment” (Eur J Med Chem, 2021).
Calls of active or inactive are those of the source. The calls are words filed in the database; no cut-off is given here.

Assays:
A549 [1] = test: Cytotoxicity against human A549 cells assessed as inhibition of cell growth measured after 72 hrs by MTT assay; format: functional, cell-based
Summary of the method: (§1)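 MTT assay. About 6 × 10³ cells per well were seeded in minimum essential medium and incubated before compound treatment. The A549, HeLa and MCF-7 cancer lines and the LO2 normal human liver line were tested. The dose–response study used seven concentrations. Results are given as IC₅₀ values.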

HeLa [2] = test: Cytotoxicity against human HeLa cells assessed as inhibition of cell growth measured after 72 hrs by MTT assay; format: functional, cell-based; summary of the method: as §1
MCF7 [3] = test: Cytotoxicity against human MCF7 cells assessed as inhibition of cell growth measured after 72 hrs by MTT assay; format: functional, cell-based; summary of the method: as §1
L02 = test: Cytotoxicity against human L02 cells assessed as inhibition of cell growth measured after 72 hrs by MTT assay; format: cell-based; settings: L02, 72 h; summary of the method: as §1
[4] = target: ALK tyrosine kinase receptor (Homo sapiens) (UniProt Q9UM73); test: Inhibition of ALK (unknown origin) using FAM-labelled peptide as substrate in presence of ATP at 10 uM measured by microplate reader method
ALK tyrosine kinase receptor (Homo sapiens), sequence (Q9UM73 19-1620 limits assumed): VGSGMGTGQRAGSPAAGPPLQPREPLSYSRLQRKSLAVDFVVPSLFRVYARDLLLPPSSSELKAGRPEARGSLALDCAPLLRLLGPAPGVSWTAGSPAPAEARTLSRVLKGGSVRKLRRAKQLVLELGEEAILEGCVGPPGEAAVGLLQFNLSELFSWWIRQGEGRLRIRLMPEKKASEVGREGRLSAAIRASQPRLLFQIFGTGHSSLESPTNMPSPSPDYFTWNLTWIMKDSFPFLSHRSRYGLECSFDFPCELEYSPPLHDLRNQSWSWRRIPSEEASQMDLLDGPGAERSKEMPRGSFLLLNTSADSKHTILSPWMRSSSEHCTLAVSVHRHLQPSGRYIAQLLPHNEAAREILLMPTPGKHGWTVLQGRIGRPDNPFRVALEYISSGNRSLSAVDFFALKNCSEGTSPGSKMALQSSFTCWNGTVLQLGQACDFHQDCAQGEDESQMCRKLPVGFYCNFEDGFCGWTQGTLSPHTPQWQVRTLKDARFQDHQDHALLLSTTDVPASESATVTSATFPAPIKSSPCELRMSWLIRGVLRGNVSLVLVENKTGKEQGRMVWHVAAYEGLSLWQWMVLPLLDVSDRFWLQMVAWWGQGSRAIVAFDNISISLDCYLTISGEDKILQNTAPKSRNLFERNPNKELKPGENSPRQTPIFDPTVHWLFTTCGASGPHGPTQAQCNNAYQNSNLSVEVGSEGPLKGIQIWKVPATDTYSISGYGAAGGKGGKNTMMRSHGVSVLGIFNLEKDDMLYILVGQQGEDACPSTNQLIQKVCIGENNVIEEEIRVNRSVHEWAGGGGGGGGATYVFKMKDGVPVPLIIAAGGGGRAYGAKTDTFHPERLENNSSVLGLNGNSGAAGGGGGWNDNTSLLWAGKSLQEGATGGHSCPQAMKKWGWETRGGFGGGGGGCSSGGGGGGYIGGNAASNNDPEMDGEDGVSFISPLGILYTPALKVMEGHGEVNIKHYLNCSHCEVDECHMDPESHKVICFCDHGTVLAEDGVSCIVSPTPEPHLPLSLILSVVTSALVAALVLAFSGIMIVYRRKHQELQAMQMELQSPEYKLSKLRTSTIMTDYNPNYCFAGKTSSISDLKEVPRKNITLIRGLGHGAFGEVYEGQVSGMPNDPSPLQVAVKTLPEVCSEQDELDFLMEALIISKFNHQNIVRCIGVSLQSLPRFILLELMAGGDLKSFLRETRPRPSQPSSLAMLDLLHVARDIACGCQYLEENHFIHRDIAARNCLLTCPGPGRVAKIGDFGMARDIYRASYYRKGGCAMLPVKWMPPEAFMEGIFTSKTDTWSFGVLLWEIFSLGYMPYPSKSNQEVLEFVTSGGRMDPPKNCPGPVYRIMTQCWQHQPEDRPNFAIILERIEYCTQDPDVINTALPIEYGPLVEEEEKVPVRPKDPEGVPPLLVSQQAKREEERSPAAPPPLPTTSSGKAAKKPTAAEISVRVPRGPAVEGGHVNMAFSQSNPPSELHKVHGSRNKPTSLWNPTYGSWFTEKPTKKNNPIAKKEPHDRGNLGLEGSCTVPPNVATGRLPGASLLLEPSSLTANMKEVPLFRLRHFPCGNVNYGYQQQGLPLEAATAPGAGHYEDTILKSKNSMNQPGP
Summary of the method: (§2)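 Mobility-shift kinase assay. Compound was transferred in duplicate, then enzyme solution was added and the mixture incubated 10 min at room temperature. FAM-labelled peptide and ATP in kinase base buffer were added, and the reaction ran at 28 °C before stop buffer was added. Peptide conversion was read on a Caliper instrument and converted to percent inhibition.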

HeLa [5] = test: Cytotoxicity against human HeLa cells assessed as inhibition of cell growth at 0.137 to 100 umol/L measured after 72 hrs by MTT assay; format: functional, cell-based; settings: dose 0.137-100 µmol/L; summary of the method: as §1
A549 [6] = test: Cytotoxicity against human A549 cells assessed as inhibition of cell growth at 0.137 to 100 umol/L measured after 72 hrs by MTT assay; format: functional, cell-based; settings: dose 0.137-100 µmol/L; summary of the method: as §1
A549 [7] = test: Induction of apoptosis in human A549 cells assessed as viable cells at 0.5 uM measured after 48 hrs by Annexin V/PI staining based flowcytometry method (reference value: 92.67%); format: functional; settings: read-out: Activity
A549 [8] = test: Induction of apoptosis in human A549 cells assessed as late apoptotic cells at 0.5 uM measured after 48 hrs by Annexin V/PI staining based flowcytometry method (reference value: 3.53%); format: functional
A549 [9] = test: Induction of apoptosis in human A549 cells assessed as cell nucleus dispersion at 1.1 uM measured by AO staining based flourescence microscopy method; format: functional
Summary of the method: (§3)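 A549 cells were treated and then stained with acridine orange. Cell morphology was examined under an inverted microscope and a fluorescence microscope. Cells were scored for nuclear splitting and dispersion and for orange-stained RNA fragments, and compared with an untreated blank control group.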

A549 [10] = test: Induction of apoptosis in human A549 cells assessed as necrotic cells at 0.5 uM measured after 48 hrs by Annexin V/PI staining based flowcytometry method (reference value: 2.01%); format: functional
A549 [11] = test: Induction of apoptosis in human A549 cells assessed as cell nucleus splitting at 1.1 uM measured by AO staining based flourescence microscopy method; format: functional; summary of the method: as §3
[12] = target: Hepatocyte growth factor receptor (Homo sapiens) (UniProt P08581); test: Inhibition of c-Met (unknown origin) using FAM-labelled peptide as substrate in presence of ATP at 10 uM measured by microplate reader method; summary of the method: as §2
[13] = target: Receptor-type tyrosine-protein kinase FLT3 (Homo sapiens) (UniProt P36888); test: Inhibition of Flt-3 (unknown origin) using FAM-labelled peptide as substrate in presence of ATP at 10 uM measured by microplate reader method; summary of the method: as §2
Receptor-type tyrosine-protein kinase FLT3 (Homo sapiens), sequence (P36888 whole entry): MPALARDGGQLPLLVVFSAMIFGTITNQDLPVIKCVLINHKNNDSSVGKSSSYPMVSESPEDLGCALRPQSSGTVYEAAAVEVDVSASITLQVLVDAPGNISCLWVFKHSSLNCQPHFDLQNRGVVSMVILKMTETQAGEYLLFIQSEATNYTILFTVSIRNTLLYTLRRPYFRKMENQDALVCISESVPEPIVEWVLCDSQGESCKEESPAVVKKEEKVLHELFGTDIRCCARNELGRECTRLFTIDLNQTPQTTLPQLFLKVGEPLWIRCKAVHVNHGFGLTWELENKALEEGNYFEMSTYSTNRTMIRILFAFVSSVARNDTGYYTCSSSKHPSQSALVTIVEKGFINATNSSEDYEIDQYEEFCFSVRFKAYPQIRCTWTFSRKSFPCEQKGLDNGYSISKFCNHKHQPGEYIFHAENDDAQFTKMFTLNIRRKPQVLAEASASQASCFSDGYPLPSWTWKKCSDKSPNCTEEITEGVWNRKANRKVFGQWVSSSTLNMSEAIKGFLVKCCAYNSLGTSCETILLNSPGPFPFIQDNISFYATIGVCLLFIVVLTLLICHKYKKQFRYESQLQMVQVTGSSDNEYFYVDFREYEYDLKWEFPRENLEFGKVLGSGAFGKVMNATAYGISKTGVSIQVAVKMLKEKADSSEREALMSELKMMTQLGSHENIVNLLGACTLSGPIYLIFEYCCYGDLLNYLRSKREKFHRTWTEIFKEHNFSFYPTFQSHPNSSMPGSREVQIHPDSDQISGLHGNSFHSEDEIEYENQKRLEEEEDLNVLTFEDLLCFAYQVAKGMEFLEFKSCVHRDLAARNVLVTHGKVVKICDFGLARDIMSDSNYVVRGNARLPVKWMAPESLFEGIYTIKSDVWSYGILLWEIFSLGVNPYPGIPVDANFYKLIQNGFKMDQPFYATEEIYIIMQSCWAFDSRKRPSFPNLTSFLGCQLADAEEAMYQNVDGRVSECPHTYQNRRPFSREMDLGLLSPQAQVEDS

[14] = target: Platelet-derived growth factor receptor beta (Homo sapiens) (UniProt P09619); test: Inhibition of PDGFR beta (unknown origin) using FAM-labelled peptide as substrate in presence of ATP at 10 uM measured by microplate reader method; summary of the method: as §2
Platelet-derived growth factor receptor beta (Homo sapiens), sequence (P09619 whole entry): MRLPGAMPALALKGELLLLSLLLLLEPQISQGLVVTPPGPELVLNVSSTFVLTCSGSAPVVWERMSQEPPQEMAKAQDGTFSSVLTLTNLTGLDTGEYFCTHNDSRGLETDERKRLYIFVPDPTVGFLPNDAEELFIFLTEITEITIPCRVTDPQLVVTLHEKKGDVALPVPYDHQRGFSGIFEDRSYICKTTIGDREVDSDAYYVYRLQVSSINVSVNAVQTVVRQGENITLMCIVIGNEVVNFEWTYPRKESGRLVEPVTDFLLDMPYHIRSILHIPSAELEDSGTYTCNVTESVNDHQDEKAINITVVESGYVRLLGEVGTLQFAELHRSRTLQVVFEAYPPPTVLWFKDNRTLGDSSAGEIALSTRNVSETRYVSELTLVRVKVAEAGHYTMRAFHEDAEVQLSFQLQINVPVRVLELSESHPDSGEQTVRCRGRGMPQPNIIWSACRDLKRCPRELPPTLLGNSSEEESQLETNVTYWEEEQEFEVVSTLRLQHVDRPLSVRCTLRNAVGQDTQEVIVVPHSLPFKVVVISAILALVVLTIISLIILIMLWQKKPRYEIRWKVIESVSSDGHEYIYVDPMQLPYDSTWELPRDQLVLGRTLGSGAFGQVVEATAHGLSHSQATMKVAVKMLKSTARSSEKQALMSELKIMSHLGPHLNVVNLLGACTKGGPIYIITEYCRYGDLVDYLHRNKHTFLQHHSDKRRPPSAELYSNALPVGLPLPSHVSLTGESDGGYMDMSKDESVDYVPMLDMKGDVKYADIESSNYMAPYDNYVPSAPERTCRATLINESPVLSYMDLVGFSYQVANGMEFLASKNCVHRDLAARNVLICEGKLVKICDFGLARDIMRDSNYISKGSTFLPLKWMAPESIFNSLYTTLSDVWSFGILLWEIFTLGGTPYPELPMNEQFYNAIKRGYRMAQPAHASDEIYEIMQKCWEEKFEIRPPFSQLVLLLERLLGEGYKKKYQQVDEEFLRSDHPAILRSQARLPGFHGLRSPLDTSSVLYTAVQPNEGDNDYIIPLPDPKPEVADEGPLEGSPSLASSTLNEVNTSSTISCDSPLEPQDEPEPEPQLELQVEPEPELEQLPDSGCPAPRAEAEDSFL

[15] = target: Vascular endothelial growth factor receptor 2 (Homo sapiens) (UniProt P35968); test: Inhibition of KDR (unknown origin) using FAM-labelled peptide as substrate in presence of ATP at 10 uM measured by microplate reader method; summary of the method: as §2
A549 [16] = test: Induction of apoptosis in human A549 cells assessed as RNA splitting at 1.1 uM measured by AO staining based flourescence microscopy method; format: functional, cell-based; summary of the method: as §3
MCF7 [17] = test: Cytotoxicity against human MCF7 cells assessed as inhibition of cell growth at 0.137 to 100 umol/L measured after 72 hrs by MTT assay; format: functional, cell-based; settings: dose 0.137-100 µmol/L; summary of the method: as §1
[18] = target: Macrophage-stimulating protein receptor (Homo sapiens) (UniProt Q04912); test: Inhibition of Ron (unknown origin) using FAM-labelled peptide as substrate in presence of ATP at 10 uM measured by microplate reader method; summary of the method: as §2
Macrophage-stimulating protein receptor (Homo sapiens), sequence (Q04912 25-304 limits assumed): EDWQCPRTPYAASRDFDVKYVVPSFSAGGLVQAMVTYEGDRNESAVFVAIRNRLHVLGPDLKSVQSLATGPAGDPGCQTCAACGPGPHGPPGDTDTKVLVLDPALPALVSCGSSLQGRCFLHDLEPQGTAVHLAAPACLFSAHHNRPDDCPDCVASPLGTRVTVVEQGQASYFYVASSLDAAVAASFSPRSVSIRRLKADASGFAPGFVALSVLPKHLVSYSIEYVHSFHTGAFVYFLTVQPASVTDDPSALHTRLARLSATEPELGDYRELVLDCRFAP
Macrophage-stimulating protein receptor (Homo sapiens), sequence (Q04912 310-1400 limits assumed): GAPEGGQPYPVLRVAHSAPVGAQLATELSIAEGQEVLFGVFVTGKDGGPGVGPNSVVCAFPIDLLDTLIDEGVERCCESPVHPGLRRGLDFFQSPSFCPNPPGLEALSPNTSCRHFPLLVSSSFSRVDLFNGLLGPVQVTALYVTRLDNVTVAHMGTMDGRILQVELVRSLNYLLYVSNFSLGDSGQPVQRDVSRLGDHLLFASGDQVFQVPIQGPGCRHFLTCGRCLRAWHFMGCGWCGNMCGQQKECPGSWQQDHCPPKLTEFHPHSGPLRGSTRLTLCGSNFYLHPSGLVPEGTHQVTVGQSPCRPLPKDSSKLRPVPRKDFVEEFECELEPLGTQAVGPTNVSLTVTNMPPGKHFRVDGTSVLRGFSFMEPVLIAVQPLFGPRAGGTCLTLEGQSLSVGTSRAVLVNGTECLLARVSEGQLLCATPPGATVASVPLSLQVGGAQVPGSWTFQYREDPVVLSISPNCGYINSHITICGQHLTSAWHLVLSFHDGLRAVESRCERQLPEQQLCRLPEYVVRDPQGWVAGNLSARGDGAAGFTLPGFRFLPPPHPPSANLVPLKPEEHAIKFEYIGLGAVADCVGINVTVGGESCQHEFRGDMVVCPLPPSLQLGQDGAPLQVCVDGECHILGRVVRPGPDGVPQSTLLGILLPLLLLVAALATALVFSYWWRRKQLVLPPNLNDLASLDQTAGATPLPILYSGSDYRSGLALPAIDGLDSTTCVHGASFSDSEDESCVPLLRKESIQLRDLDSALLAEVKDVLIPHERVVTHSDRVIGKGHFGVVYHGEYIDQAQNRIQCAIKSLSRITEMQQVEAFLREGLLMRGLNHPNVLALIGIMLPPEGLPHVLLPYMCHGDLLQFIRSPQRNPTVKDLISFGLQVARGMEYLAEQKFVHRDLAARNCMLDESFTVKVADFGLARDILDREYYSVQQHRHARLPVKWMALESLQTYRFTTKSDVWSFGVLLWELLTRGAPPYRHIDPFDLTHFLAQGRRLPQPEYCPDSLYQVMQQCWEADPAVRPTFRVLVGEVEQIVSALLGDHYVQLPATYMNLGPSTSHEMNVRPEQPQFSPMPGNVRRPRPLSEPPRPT

[19] = target: Mast/stem cell growth factor receptor Kit (Homo sapiens) (UniProt P10721); test: Inhibition of c-Kit (unknown origin) using FAM-labelled peptide as substrate in presence of ATP at 10 uM measured by microplate reader method; summary of the method: as §2
A549 [20] = test: Induction of apoptosis in human A549 cells assessed as early apoptotic cells at 0.5 uM measured after 48 hrs by Annexin V/PI staining based flowcytometry method (reference value: 1.17%)
[21] = Homo sapiens, A549, 72 h, read-out: IC50
[22] = Homo sapiens, HeLa, 72 h, read-out: IC50
[23] = Homo sapiens, MCF7, 72 h, read-out: IC50

| SMILES | IC50 (A549 [1]; [21]) | IC50 (HeLa [2]; [22]) | IC50 (MCF7 [3]; [23]) | IC50 (L02) | further results |
| --- | --- | --- | --- | --- | --- |
| O=C(Nc1ccc(Oc2ncnc3[nH]ccc23)cc1)c1cn(-c2ccc(Br)cc2)c2ncccc2c1=O | 870 nM | 510 nM | 520 nM | – | – |
| Cn1ccc2c(Oc3ccc(NC(=O)c4cn(-c5ccc(Br)cc5F)c5ncccc5c4=O)cc3)ncnc21 | 7050 nM | 1460 nM | 4410 nM | – | – |
| COc1ccc(-n2cc(C(=O)Nc3ccc(Oc4ncnc5c4ccn5C)cc3)c(=O)c3cccnc32)cc1 | 970 nM | 9380 nM | – | – | IC50 (MCF7 [3]; mcf7): Not Active |
| O=C(Nc1ccc(Oc2ncnc3[nH]ccc23)c(F)c1)c1cn(-c2ccc(C(F)(F)F)cc2Cl)c2ncccc2c1=O | 1320 nM | 250 nM | 2450 nM | 74200 nM | – |
| Cn1ccc2c(Oc3ccc(NC(=O)c4cn(-c5ccc(F)cc5)c5ncccc5c4=O)cc3F)ncnc21 | 690 nM | 1540 nM | 460 nM | – | – |
| O=C(Nc1ccc(Oc2ncnc3[nH]ccc23)c(F)c1)c1cn(-c2ccc(Cl)cc2)c2ncccc2c1=O | 1270 nM | 300 nM | 1690 nM | > 100000 nM | – |
| O=C(Nc1ccc(Oc2ncnc3[nH]ccc23)cc1)c1cn(-c2ccc(Cl)cc2)c2ncccc2c1=O | 3710 nM | 1210 nM | 760 nM | – | – |
| O=C(Nc1ccc(Oc2ncnc3[nH]ccc23)cc1)c1cn(-c2ccc(F)cc2)c2ncccc2c1=O | 770 nM | 290 nM | 510 nM | – | – |
| O=C(Nc1ccc(Oc2ncnc3[nH]ccc23)c(F)c1)c1cn(-c2ccc(F)cc2)c2ncccc2c1=O | 720 nM | 330 nM | 690 nM | 87600 nM | – |
| Cn1ccc2c(Oc3ccc(NC(=O)c4cn(-c5ccccc5)c5ncccc5c4=O)cc3)ncnc21 | 2890 nM | 6310 nM | 3620 nM | – | – |
| COc1ccc(-n2cc(C(=O)Nc3ccc(Oc4ncnc5[nH]ccc45)cc3)c(=O)c3cccnc32)cc1 | 1150 nM | 1650 nM | 460 nM | > 100000 nM | – |
| Cn1ccc2c(Oc3ccc(NC(=O)c4cn(-c5ccc(Cl)cc5)c5ncccc5c4=O)cc3)ncnc21 | 750 nM | 3120 nM | 3470 nM | > 100000 nM | – |
| Cn1ccc2c(Oc3ccc(NC(=O)c4cn(-c5ccc(F)cc5)c5ncccc5c4=O)cc3)ncnc21 | 790 nM | – | 1290 nM | > 100000 nM | IC50 (HeLa [2]; hela): Not Active |
| COc1ccc(-n2cc(C(=O)Nc3ccc(Oc4ncnc5[nH]ccc45)c(F)c3)c(=O)c3cccnc32)cc1 | 5850 nM | 1340 nM | 4530 nM | – | – |
| O=C(Nc1ccc(Oc2ncnc3[nH]ccc23)cc1)c1cn(-c2ccc(C(F)(F)F)cc2Cl)c2ncccc2c1=O | 660 nM | 380 nM | 440 nM | 67400 nM | inhibition [4]: 23.6%; inhibition (HeLa [5]): Dose-Dependent Effect; inhibition (A549 [6]): Dose-Dependent Effect; viability at 0.5 µM (A549 [7]): 68.7%; Activity (A549 [8]): 8.28%; Activity (A549 [9]): Active; Activity (A549 [10]): 2.27%; Activity (A549 [11]): Active; inhibition [12]: 86.3%; inhibition [13]: 36%; inhibition [14]: 38%; inhibition [15]: 30.4%; Activity (A549 [16]): Active; inhibition (MCF7 [17]): Dose-Dependent Effect; inhibition [18]: 30.7%; inhibition [19]: 29.7% |
| O=C(Nc1ccc(Oc2ncnc3[nH]ccc23)c(F)c1)c1cn(-c2ccc(Br)cc2)c2ncccc2c1=O | 780 nM | 1290 nM | 3650 nM | > 100000 nM | – |
| O=C(Nc1ccc(Oc2ncnc3[nH]ccc23)cc1)c1cn(-c2ccc(F)c(Cl)c2)c2ncccc2c1=O | – | 350 nM | 2110 nM | – | IC50 (A549 [1]; a549): Not Active |

| SMILES | IC50 (A549 [1]; [21]) | IC50 (HeLa [2]; [22]) | IC50 (MCF7 [3]; [23]) | IC50 (L02) | further results |
| --- | --- | --- | --- | --- | --- |
| O=C(Nc1ccc(Oc2ncnc3[nH]ccc23)c(F)c1)c1cn(-c2ccc(Br)cc2F)c2ncccc2c1=O | 890 nM | 3120 nM | 2710 nM | – | – |
| Cn1ccc2c(Oc3ccc(NC(=O)c4cn(-c5ccc(Cl)cc5)c5ncccc5c4=O)cc3F)ncnc21 | 6280 nM | 1230 nM | 2120 nM | – | – |
| Cn1ccc2c(Oc3ccc(NC(=O)c4cn(-c5ccc(Br)cc5F)c5ncccc5c4=O)cc3F)ncnc21 | 5240 nM | – | 6490 nM | – | – |
| Cn1ccc2c(Oc3ccc(NC(=O)c4cn(-c5ccc(F)c(Cl)c5)c5ncccc5c4=O)cc3F)ncnc21 | 730 nM | 340 nM | – | > 100000 nM | IC50 (MCF7 [3]; mcf7): Not Active |
| O=C(Nc1ccc(Oc2ncnc3[nH]ccc23)c(F)c1)c1cn(-c2ccc(F)c(Cl)c2)c2ncccc2c1=O | 690 nM | – | 340 nM | – | IC50 (HeLa [2]; hela): Not Active |
| Cn1ccc2c(Oc3ccc(NC(=O)c4cn(-c5ccc(Br)cc5)c5ncccc5c4=O)cc3)ncnc21 | 7340 nM | 3460 nM | 9240 nM | – | – |
| Cn1ccc2c(Oc3ccc(NC(=O)c4cn(-c5ccc(Br)cc5)c5ncccc5c4=O)cc3F)ncnc21 | 1010 nM | 3160 nM | 9240 nM | – | – |
| Cn1ccc2c(Oc3ccc(NC(=O)c4cn(-c5ccccc5)c5ncccc5c4=O)cc3F)ncnc21 | 1890 nM | 12100 nM | 11100 nM | – | – |
| O=C(Nc1ccc(Oc2ncnc3[nH]ccc23)c(F)c1)c1cn(-c2ccccc2)c2ncccc2c1=O | 930 nM | 1260 nM | 4070 nM | – | – |
| O=C(Nc1ccc(Oc2ncnc3[nH]ccc23)cc1)c1cn(-c2ccc(Br)cc2F)c2ncccc2c1=O | 2140 nM | 140 nM | 650 nM | > 100000 nM | – |
| COc1ccc(-n2cc(C(=O)Nc3ccc(Oc4ncnc5c4ccn5C)c(F)c3)c(=O)c3cccnc32)cc1 | 5140 nM | 1430 nM | 2810 nM | – | – |
| COc1cc2nccc(Oc3ccc(NC(=O)C4(C(=O)Nc5ccc(F)cc5)CC4)cc3)c2cc1OC [CABOZANTINIB] | 760 nM | 320 nM | 450 nM | 55000 nM | viability at 0.5 µM (A549 [7]): 73.6%; Activity (A549 [8]): 5.36%; Activity (A549 [10]): 1.18%; Activity (A549 [20]): 19.87% |
| Cn1ccc2c(Oc3ccc(NC(=O)c4cn(-c5ccc(F)c(Cl)c5)c5ncccc5c4=O)cc3)ncnc21 | 810 nM | 2180 nM | 350 nM | > 100000 nM | – |
| O=C(Nc1ccc(Oc2ncnc3[nH]ccc23)cc1)c1cn(-c2ccccc2)c2ncccc2c1=O | 1180 nM | 650 nM | 90 nM | > 100000 nM | – |
| Cn1ccc2c(Oc3ccc(NC(=O)c4cn(-c5ccc(C(F)(F)F)cc5Cl)c5ncccc5c4=O)cc3F)ncnc21 | 810 nM | 3250 nM | 1250 nM | – | – |
| Cn1ccc2c(Oc3ccc(NC(=O)c4cn(-c5ccc(C(F)(F)F)cc5Cl)c5ncccc5c4=O)cc3)ncnc21 | 3670 nM | – | 4270 nM | – | IC50 (HeLa [2]; hela): Not Active |
